High-throughput results from PubChem.
T cell HTS: modulators of CD8 T cell-vesicle binding, primary screen, mouse 2C CD8+ T cells, flow cytometry; 2C CD8+ T cell-vesicle binding; hits give low values; response (vesicle binding), % at 7 µM; actives 0.068% (n = 330,000);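 active = response, share of CD8 T cells binding vesicles, and their 90th percentile fluorescence all below set limits, cut at about 80% in these data, passing the limit was not always enough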;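 also: values below 100% mean blocked vesicle binding to the CD8+ T cells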
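Assay system: 2C TCR transgenic mouse naive CD8+ T cells, MACS-purified | Read-out: CD8+ gate FL2 mean fluorescence as % of same-row positive control | Signal: High-throughput flow cytometry with anti-B7-1 and anti-CD8 staining | Timing: Binding step 1.5 h, 37 °C, antibody labelling 20 min, ice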
NALP1 inh: NALP1 inflammasome inhibitors in reconstituted yeast, colorimetric, S. cerevisiae, triplicate retest; inhibition, % at 10 µM; actives 0.61% (n = 280,000); S. cerevisiae NALP1/ASC/caspase-1 growth, X-gal OD620, 72 h; in the data active = inhibition mostly above about 24%, no sharp cut-off; inactive = mostly below about 32%
NALP3 yeast inh: NALP3 inflammasome inhibitors in reconstituted yeast, primary screen, luminescence, uHTS; Yeast reconstituted NLRP3/ASC/caspase-1, beta-gal luminescence, 24 h; actives 0.39% (n = 330,000); inhibition, % at 10 µM; AID 2825, 2010;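 active = inhibition of 50% or more; inactive = inhibition below 50%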
A1 inh: caspase 3/7 activation in MEF A1-2A-BIM cells, primary screen, A1 inhibitor project, cell-based, luminescence, HTS | Caspase-Glo 3/7 luminescence, 3 h; percent of clofoctol response, vehicle zero | caspase activation, % (test concentration not listed) | actives 0.066% (n = 330,000) | AID 2462, 2010;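 active = over half of replicate activation scores above 10%, or exactly half above 10 with the replicate mean above 10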
A number is an active result; 0 = inactive; - = no result given. Rows were chosen to be rich in hits. Some 1% of all compounds tested hit in one or more screens of this group.

SMILES	T cell HTS	NALP1 inh	NALP3 yeast inh	A1 inh
CCOC(=O)c1[nH]ncc1CN1CCCC(C(=O)c2cc(Cl)ccc2OC)C1 (stereo not given)	0	33.0	0	0
COc1ccc(S(=O)(=O)Nc2ccccc2N2CCOCC2)cc1OC	0	-	0	0
O=C(c1cc(F)ccc1F)C1CCCN(C(=O)c2ccc3nccnc3c2)C1 (stereo not given)	0	0	0	0
CCOC(=O)Cc1c(C)nc2c(-c3ccc(OC)cc3)c(C)nn2c1C	0	43	0	0
CC(=O)Nc1ccc(NC(=S)NC(=O)C2CCCC2)cc1	0	32	0	0
O=C(O)CN1CCc2ccccc2C1	0	31.8	0	0
CCOc1ccc(OCc2ccc(C(=O)NN=Cc3ccc[nH]3)cc2)cc1	0	-	0	9.7
O=C(N/N=C/c1ccc(OCc2ccccc2)cc1)c1cccs1	78	0	0	0
Clc1ccc2ccc3cccnc3c2n1	0	0	0	0
C[C@H](CO)N1C[C@H](C)[C@@H](CN(C)S(=O)(=O)c2cn(C)cn2)Oc2c(NS(=O)(=O)c3cn(C)cn3)cccc2C1=O	0	-	0	-
COCCCNCCOc1ccc(C(C)(C)c2ccccc2)cc1	0	46	0	0
CCOc1ccccc1NC(=S)NC(=O)C1CC1	0	26	0	0
COc1cc(-c2nc(S(=O)(=O)c3ccc(C)cc3)c(N(C)C)o2)cc(OC)c1OC	0	0	0	0
C[C@@H]1COC(=O)[C@H](Cc2ccc(F)cc2)CC/C=C\C[C@@H](CC(=O)NCCO)C(=O)N1	59.6	-	0	0
CCN(CCN(C)C)C(=O)Cn1ncc2c1-c1cc(C)ccc1OC2	0	41	0	0
O=C(CC1NCCNC1=O)Nc1ccc([N+](=O)[O-])cc1 (stereo not given)	0	32	0	0
CCN(C(=O)c1cc2c(=O)[nH]c3ccc(C)cc3c2s1)c1cccc(C)c1	0.0	0	0	0
COc1ccc(C(=O)C(/C=N/O)=N/Nc2ccc(F)cc2)cc1	0	20.2	0	0
Cc1ccc2[nH]cc(CCNC(=O)/C=C/c3ccco3)c2c1	78	0	0	0
C=CCOc1ccc2c(OC)c3ccoc3nc2c1OC	0	0	0	0
C=C(C)CSc1nc2sc3c(c2c(=O)n1-c1ccc(C)cc1)CCN(C)C3	-	0	0	-
CC(C)(C)OC(=O)NCCc1nnc(S(=O)(=O)Cc2ccc(Cl)cc2Cl)o1	0	0	0	5.9
CC(=O)c1c(C)n(CCc2ccc(Cl)cc2)c2ccc(O)cc12	0	0	0	0
CC1(C)NC(=O)N(CC(O)CN(c2ccccc2)S(=O)(=O)c2ccccc2[N+](=O)[O-])C1=O (stereo not given)	0	0	0	0
N#Cc1cccc(NC(=O)CSc2nnc(C3CC3)n2C2CC2)c1	0	-	0	0
SMILES	T cell HTS	NALP1 inh	NALP3 yeast inh	A1 inh
Cc1ccc(S(=O)(=O)c2nc(-c3ccccc3)oc2N2CCC(C(N)=O)CC2)cc1	0	33.9	0	0
Cc1cc(=O)c2cc3nc(-c4cccnc4)oc3c(Br)c2o1	0.0	0	0	0
COCc1c(C(=O)NCc2ccccc2CN2CCCC2)oc2ccccc12	0	-	0	0
CO[C@H]1C[C@@H]2CC[C@@H](C)[C@@](O)(O2)C(=O)C(=O)N2CCCC[C@H]2C(=O)O[C@H]([C@H](C)C[C@@H]2CC[C@@H](O)[C@H](OC)C2)CC(=O)[C@H](C)C=C(C)[C@@H](O)[C@@H](OC)C(=O)[C@H](C)C[C@H](C)C=CC=CC=C1C	-	66	-	-
CSc1ccc(CN2CCC(C(=O)NCc3ccc(C)cc3)CC2)cc1	0	25.0	0	0
CN1CCc2cc3c(c4c2[C@H]1[C@H](O)c1ccccc1-4)OCO3	-	0	0	0
O=C(NCc1ccccc1Cl)C1=CC=CN2CCS(=O)(=O)N=C12	0	-	0	0
Cc1noc2ncnc(Oc3cc(Cl)ccc3Cl)c12	0	20.9	0	0
CCc1ccc(S(=O)(=O)NCC2(N3CCOCC3)CCCCC2)cc1	0	-	0	0
Cc1nn(C)c(C)c1NC(=O)CN1CCC(O)(c2ccc3c(c2)OCO3)CC1	0	31	0	0
COCCn1c(SCC(=O)Nc2ccc(S(=O)(=O)N(C)C)cc2)nc2ccccc21	0	38	0	0
N#CCCN(C(=O)COC(=O)CNC(=O)c1cccs1)c1ccc(F)cc1	0	-	0	0
CCN(C(=O)C1CCCN1S(=O)(=O)c1ccc2c(c1)n(C)c(=O)c(=O)n2C)c1ccccc1 (stereo not given)	32.3	0	0	0
COc1ccc(CCNCC(=O)Nc2ccc(C)c(Br)c2)cc1OC	0	0	0	0
COc1ccc(N2C(=O)CC(N(C)CCc3ccc(OC)c(OC)c3)C2=O)cc1 (stereo not given)	0	41	0	0
CCc1nccn1S(=O)(=O)c1ccc(OC)c(C)c1C	0	34	0	0
CN1[C@@H]2CCC[C@H]1CC(NC(=O)c1nn(C)c3ccccc13)C2 (stereo not given in full)	0	-	0	0
Cc1cc(C(=O)COc2cc(F)ccc2[N+](=O)[O-])c(C)n1CC1CCCO1 (stereo not given)	0	-	0	0
CCn1c(SCc2nc(-c3ccccc3)no2)nnc1-c1ccco1	0	0	0	0
COc1ccc(/C=C2\N=C(C)OC2=O)cc1[N+](=O)[O-]	0	39	0	0
CC(C)(C)OC(=O)NCCc1nnc(SCc2ccccc2Cl)o1	0	0	0	0
O=C(O)C1CC=CCC1C(=O)N1CCN(c2nc(-c3ccccc3Cl)c3cc(Br)ccc3n2)CC1 (stereo not given)	0	26.7	0	0
O=C(NC1CCCC1)c1cc(-c2ccccc2O)on1	0	0	0	0
CC1(c2ccc(NC(=O)c3ccccc3F)cc2)CC1(Cl)Cl (stereo not given)	0	0	0	0
c1cc2c(c(NCc3ccncc3)c1)CCCC2	0	38	0	0
SMILES	T cell HTS	NALP1 inh	NALP3 yeast inh	A1 inh
CC1CCN(CCOc2ccc(OCc3ccccc3)cc2)CC1	0	49.3	0	0
CCc1ccc(CN2CCCC(CNS(=O)(=O)c3ccc(OC)cc3)C2)cc1 (stereo not given)	0	0	0	0
O=C(N[C@@H](Cc1ccccc1)c1nc2ccccc2[nH]1)c1cc([N+](=O)[O-])ccc1Cl	0	0	0	0
COc1ccc(N2C(=O)CC(N(CCc3ccc(OC)c(OC)c3)C(=S)Nc3ccccc3)C2=O)cc1 (stereo not given)	0	0	0	0
CC(C)NCCCCOc1ccc(Br)cc1Cl	0	28	0	0
CCc1ccc(N(CC(=O)NCc2ccco2)C(=O)CCC(=O)Nc2ccccn2)cc1	0	0	0	0
O=C(Nc1ccc(Cl)cc1)c1ccc(OCC2CCCO2)cc1 (stereo not given)	0	35.0	0	0
CC(C)CN=Cc1c(O)c([N+](=O)[O-])cc2oc3c(c12)CCCC3	0	50	0	0
COc1cc(C(=O)N[C@H](C(=O)NC(C)C23CC4CC(CC(C4)C2)C3)C(C)C)cc(OC)c1OC (stereo not given in full)	0	40.7	0	0
Cc1ccc2[nH]cc(CCNC(=O)c3ccco3)c2c1	0	0	0	0
